Results: ChEMBL document CHEMBL2429759, “Anti-tumor activity evaluation of novel chrysin-organogermanium(IV) complex in MCF-7 cells” (Bioorg Med Chem Lett, 2013)
The source made the active and inactive calls. No cut-off for these calls is given here.

Columns and labels:
MCF7 [1] = test: Induction of apoptosis in human MCF7 cells assessed as late apoptotic cells at 10 ug/ml after 24 hrs by annexin-V FITC/propidium iodide staining-based flow cytometry (reference value: 1.0%); type: functional, cell-based
How it was run: (§1)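 Apoptosis in MCF-7 after 24 h exposure to 5, 10 or 20 μg/mL complex; annexin-V-FITC/PI staining with flow cytometry. Quadrants: Q3 live, Q4 apoptotic, Q2 necrotic or late apoptotic.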

MCF7 [2] = test: Disruption of cell morphology in human MCF7 cells assessed as deformed shrunk cell tails at 10 ug/ml by atomic force microscopy relative to control; type: functional, cell-based
How it was run: (§2)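 AFM high-resolution topography and force measurements on control MCF-7 cells and cells treated with 10 μg/mL complex, assessing surface ultrastructure, rigidity and tip-cell adhesion force.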

MCF7 [3] = test: Induction of apoptosis in human MCF7 cells assessed as caspase 3 activation at 20 ug/ml by fluorometric analysis (reference value: 100%); type: functional, cell-based
How it was run: (§3)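 Caspase-3, -8 and -9 activities read fluorometrically in whole-cell extracts of treated MCF-7; mean ± standard deviation of three independent experiments.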

COLO 205 [4] = test: Growth inhibition of human COLO205 cells at 20 ug/ml by MTT assay; type: functional
MCF7 [5] = test: Growth inhibition of human MCF7 cells at 20 ug/ml by MTT assay; type: functional
MCF7 [6] = test: Induction of apoptosis in human MCF7 cells assessed as intracellular ROS production measured as mean fluorescence intensity at 5 ug/ml using DCFH-DA staining-based flow cytometry (reference value: 101.50 no unit); type: functional, cell-based
MCF7 [7] = test: Induction of apoptosis in human MCF7 cells assessed as early apoptotic cells at 20 ug/ml after 24 hrs by annexin-V FITC/propidium iodide staining-based flow cytometry (reference value: 0.5%); type: functional, cell-based; how it was run: as §1
HepG2 [8] = test: Growth inhibition of human HepG2 cells at 5 ug/ml by MTT assay; type: functional
MCF7 [9] = test: Induction of apoptosis in human MCF7 cells assessed as necrotic cells at 20 ug/ml after 24 hrs by annexin-V FITC/propidium iodide staining-based flow cytometry (reference value: 0.3%); type: functional, cell-based; how it was run: as §1
MCF7 [10] = test: Induction of apoptosis in human MCF7 cells assessed as segmentation of nuclei at 10 ug/ml by DAPI staining-based immunofluorescence analysis relative to control; type: functional, cell-based
How it was run: (§4)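 Nuclear morphology of control and 10 μg/mL-treated MCF-7 cells visualised by DAPI staining under fluorescence microscopy.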

MCF7 [11] = test: Induction of apoptosis in human MCF7 cells assessed as early apoptotic cells at 5 ug/ml after 24 hrs by annexin-V FITC/propidium iodide staining-based flow cytometry (reference value: 0.5%); type: functional, cell-based; how it was run: as §1
HepG2 [12] = test: Growth inhibition of human HepG2 cells at 10 ug/ml by MTT assay; type: functional
MCF7 [13] = test: Growth inhibition of human MCF7 cells at 10 ug/ml by MTT assay; type: functional
COLO 205 [14] = test: Growth inhibition of human COLO205 cells by MTT assay; type: functional, cell-based
MCF7 [15] = test: Antimigratory activity against human MCF7 cells at 2.5 to 20 ug/ml after 24 hrs by wound-healing assay; type: functional, cell-based
How it was run: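 Scratch wound-healing: monolayers wounded with a p200 pipette tip, kept with or without complex; images taken at 0 and 24 h; reference lines drawn equidistant.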

MCF7 [16] = test: Induction of apoptosis in human MCF7 cells assessed as viable cells at 5 ug/ml after 24 hrs by annexin-V FITC/propidium iodide staining-based flow cytometry (reference value: 98.1%); type: functional, cell-based; how it was run: as §1
MCF7 [17] = test: Induction of apoptosis in human MCF7 cells assessed as late apoptotic cells at 5 ug/ml after 24 hrs by annexin-V FITC/propidium iodide staining-based flow cytometry (reference value: 1.0%); type: functional, cell-based; how it was run: as §1
MCF7 [18] = test: Induction of apoptosis in human MCF7 cells assessed as disruption of mitochondrial membrane potential measured as mean fluorescence intensity at 20 ug/ml by rhodamine 123 staining-based flow cytometry (reference value: 3094 no unit); type: functional, cell-based
COLO 205 [19] = test: Growth inhibition of human COLO205 cells at 5 ug/ml by MTT assay; type: functional
MCF7 [20] = test: Disruption of cell integrity in human MCF7 cells at 10 ug/ml by immunofluorescence analysis; type: functional, cell-based
How it was run: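 MCF-7 cells treated with complex at various concentrations; α-tubulin stained with Tubulin-Tracker red and fibre network imaged by immunofluorescence microscopy.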

MCF7 [21] = test: Induction of apoptosis in human MCF7 cells assessed as early apoptotic cells at 10 ug/ml after 24 hrs by annexin-V FITC/propidium iodide staining-based flow cytometry (reference value: 0.5%); type: functional, cell-based; how it was run: as §1
MCF7 [22] = test: Cell cycle arrest in human MCF7 cells assessed as accumulation at G2/M phase at 10 ug/ml after 24 hrs by propidium iodide staining-based flow cytometry (reference value: 7.43 +/- 0.98%); type: functional
MCF7 [23] = test: Induction of apoptosis in human MCF7 cells assessed as viable cells at 20 ug/ml after 24 hrs by annexin-V FITC/propidium iodide staining-based flow cytometry (reference value: 98.1%); type: functional, cell-based; how it was run: as §1
MCF7 [24] = test: Induction of apoptosis in human MCF7 cells assessed as gatheration of condensed chromatin at periphery of nuclear membrane at 10 ug/ml by DAPI staining-based immunofluorescence analysis relative to control; type: functional, cell-based; how it was run: as §4
MCF7 [25] = test: Induction of apoptosis in human MCF7 cells assessed as intracellular ROS production measured as mean fluorescence intensity at 2.5 ug/ml using DCFH-DA staining-based flow cytometry (reference value: 101.50 no unit); type: functional, cell-based
MCF7 [26] = test: Growth inhibition of human MCF7 cells at 30 ug/ml by MTT assay; type: functional
MCF7 [27] = test: Induction of apoptosis in human MCF7 cells assessed as necrotic cells at 5 ug/ml after 24 hrs by annexin-V FITC/propidium iodide staining-based flow cytometry (reference value: 0.3%); type: functional, cell-based; how it was run: as §1
COLO 205 [28] = test: Growth inhibition of human COLO205 cells at 30 ug/ml by MTT assay; type: functional
HepG2 [29] = test: Growth inhibition of human HepG2 cells at 30 ug/ml by MTT assay; type: functional
MCF7 [30] = test: Growth inhibition of human MCF7 cells by MTT assay; type: functional, cell-based
MCF7 [31] = test: Cell cycle arrest in human MCF7 cells assessed as accumulation at G2/M phase at 5 ug/ml after 24 hrs by propidium iodide staining-based flow cytometry (reference value: 7.43 +/- 0.98%); type: functional
MCF7 [32] = test: Disruption of microfilament organization in human MCF7 cells at 10 ug/ml by immunofluorescence analysis; type: functional, cell-based
MCF7 [33] = test: Induction of apoptosis in human MCF7 cells assessed as caspase 9 activation at 20 ug/ml by fluorometric analysis (reference value: 100%); type: functional, cell-based; how it was run: as §3
MCF7 [34] = test: Induction of apoptosis in human MCF7 cells assessed as disruption of mitochondrial membrane potential measured as mean fluorescence intensity at 5 ug/ml by rhodamine 123 staining-based flow cytometry (reference value: 3094 no unit); type: functional, cell-based
MCF7 [35] = test: Cell cycle arrest in human MCF7 cells assessed as accumulation at G2/M phase at 2.5 ug/ml after 24 hrs by propidium iodide staining-based flow cytometry (reference value: 7.43 +/- 0.98%); type: functional
MCF7 [36] = test: Induction of apoptosis in human MCF7 cells assessed as disruption of mitochondrial membrane potential measured as mean fluorescence intensity at 10 ug/ml by rhodamine 123 staining-based flow cytometry (reference value: 3094 no unit); type: functional, cell-based
COLO 205 [37] = test: Growth inhibition of human COLO205 cells at 10 ug/ml by MTT assay; type: functional
MCF7 [38] = test: Induction of apoptosis in human MCF7 cells assessed as necrotic cells at 10 ug/ml after 24 hrs by annexin-V FITC/propidium iodide staining-based flow cytometry (reference value: 0.3%); type: functional, cell-based; how it was run: as §1
MCF7 [39] = test: Disruption of cell morphology in human MCF7 cells assessed as decrease in tip-cell adhesion force at 10 ug/ml by atomic force microscopy relative to control; type: functional, cell-based; how it was run: as §2
MCF7 [40] = test: Induction of apoptosis in human MCF7 cells assessed as late apoptotic cells at 20 ug/ml after 24 hrs by annexin-V FITC/propidium iodide staining-based flow cytometry (reference value: 1.0%); type: functional, cell-based; how it was run: as §1
MCF7 [41] = test: Growth inhibition of human MCF7 cells at 5 ug/ml by MTT assay; type: functional
MCF7 [42] = test: Induction of apoptosis in human MCF7 cells assessed as caspase 8 activation at 20 ug/ml by fluorometric analysis (reference value: 100%); type: functional, cell-based; how it was run: as §3
HepG2 [43] = test: Growth inhibition of human HepG2 cells by MTT assay; type: functional, cell-based
MCF7 [44] = test: Induction of apoptosis in human MCF7 cells assessed as intracellular ROS production measured as mean fluorescence intensity at 10 ug/ml using DCFH-DA staining-based flow cytometry (reference value: 101.50 no unit); type: functional, cell-based
HepG2 [45] = test: Growth inhibition of human HepG2 cells at 20 ug/ml by MTT assay; type: functional
MCF7 [46] = test: Cell cycle arrest in human MCF7 cells assessed as accumulation at G2/M phase at 20 ug/ml after 24 hrs by propidium iodide staining-based flow cytometry (reference value: 7.43 +/- 0.98%); type: functional
MCF7 [47] = test: Induction of apoptosis in human MCF7 cells assessed as viable cells at 10 ug/ml after 24 hrs by annexin-V FITC/propidium iodide staining-based flow cytometry (reference value: 98.1%); type: functional, cell-based; how it was run: as §1

## 5-hydroxy-2-phenyl-7-(triphenylgermyloxy)-4H-chromen-4-one ethanol
MCF7 [1]
  Activity: 6.2%
MCF7 [2]
  Activity: Active
MCF7 [3]
  Activity: 214%
COLO 205 [4]
  growth inhibition (GI): 20.3%
MCF7 [5]
  growth inhibition (GI): 31.3%
MCF7 [6]
  Flu intensity: 107
MCF7 [7]
  Activity: 19.5%
HepG2 [8]
  growth inhibition (GI): 7.95%
MCF7 [9]
  Activity: 0.6%
MCF7 [10]
  Activity: Active
MCF7 [11]
  Activity: 1.5%
HepG2 [12]
  growth inhibition (GI): 20.3%
MCF7 [13]
  growth inhibition (GI): 19.2%
COLO 205 [14]
  growth inhibition (GI): Dose-dependent effect
MCF7 [15]
  Activity: Active
MCF7 [16]
  Activity: 94.9%
MCF7 [17]
  Activity: 3.2%
MCF7 [18]
  Flu intensity: 1480
COLO 205 [19]
  growth inhibition (GI): 5.85%
MCF7 [20]
  Activity: Active
MCF7 [21]
  Activity: 5.1%
MCF7 [22]
  Activity: 24.5%
MCF7 [23]
  Activity: 74.5%
MCF7 [24]
  Activity: Active
MCF7 [25]
  Flu intensity: 87.1
MCF7 [26]
  growth inhibition (GI): 42.1%
MCF7 [27]
  Activity: 0.5%
COLO 205 [28]
  growth inhibition (GI): 31.6%
HepG2 [29]
  growth inhibition (GI): 36.7%
MCF7 [30]
  growth inhibition (GI): Dose-dependent effect
MCF7 [31]
  Activity: 15.8%
MCF7 [32]
  Activity: Active
MCF7 [33]
  Activity: 286%
MCF7 [34]
  Flu intensity: 1980
MCF7 [35]
  Activity: 8.73%
MCF7 [36]
  Flu intensity: 1370
COLO 205 [37]
  growth inhibition (GI): 12.1%
MCF7 [38]
  Activity: 0.7%
MCF7 [39]
  Activity: Active
MCF7 [40]
  Activity: 5.4%
MCF7 [41]
  growth inhibition (GI): 7.01%
MCF7 [42]
  Activity: 181%
HepG2 [43]
  growth inhibition (GI): Dose-dependent effect
MCF7 [44]
  Flu intensity: 126
HepG2 [45]
  growth inhibition (GI): 31.1%
MCF7 [46]
  Activity: 30.9%
MCF7 [47]
  Activity: 88.1%
